Test results taken from ChEMBL document CHEMBL5543089, “Discovery of a novel, highly potent EZH2 PROTAC degrader for targeting non-canonical oncogenic functions of EZH2” (Eur J Med Chem, 2024).
pIC50: −log10 of the molar value. Calls of active or inactive are those of the source. No cut-off for these calls is given here.

Assays:
[1] = biological target: T1, von Hippel-Lindau disease tumor suppressor/Histone-lysine N-methyltransferase EZH2 (Homo sapiens, UniProt Q15910+P40337); assay: PROTAC activity at VHL/EZH2 degradation in hMLLr AML cell line EOL1 cells assessed as protein degradation at 1 uM measured after 24 hrs by Western blot analysis; assay type: cell-based
T1 sequence (P40337 whole entry, looked up): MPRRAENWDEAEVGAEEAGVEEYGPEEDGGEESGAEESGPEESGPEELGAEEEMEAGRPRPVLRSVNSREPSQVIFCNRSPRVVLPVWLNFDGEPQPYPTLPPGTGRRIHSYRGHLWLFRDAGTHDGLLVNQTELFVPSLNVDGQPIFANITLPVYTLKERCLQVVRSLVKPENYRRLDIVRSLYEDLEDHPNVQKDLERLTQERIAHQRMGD
T1 sequence (Q15910 whole entry, looked up): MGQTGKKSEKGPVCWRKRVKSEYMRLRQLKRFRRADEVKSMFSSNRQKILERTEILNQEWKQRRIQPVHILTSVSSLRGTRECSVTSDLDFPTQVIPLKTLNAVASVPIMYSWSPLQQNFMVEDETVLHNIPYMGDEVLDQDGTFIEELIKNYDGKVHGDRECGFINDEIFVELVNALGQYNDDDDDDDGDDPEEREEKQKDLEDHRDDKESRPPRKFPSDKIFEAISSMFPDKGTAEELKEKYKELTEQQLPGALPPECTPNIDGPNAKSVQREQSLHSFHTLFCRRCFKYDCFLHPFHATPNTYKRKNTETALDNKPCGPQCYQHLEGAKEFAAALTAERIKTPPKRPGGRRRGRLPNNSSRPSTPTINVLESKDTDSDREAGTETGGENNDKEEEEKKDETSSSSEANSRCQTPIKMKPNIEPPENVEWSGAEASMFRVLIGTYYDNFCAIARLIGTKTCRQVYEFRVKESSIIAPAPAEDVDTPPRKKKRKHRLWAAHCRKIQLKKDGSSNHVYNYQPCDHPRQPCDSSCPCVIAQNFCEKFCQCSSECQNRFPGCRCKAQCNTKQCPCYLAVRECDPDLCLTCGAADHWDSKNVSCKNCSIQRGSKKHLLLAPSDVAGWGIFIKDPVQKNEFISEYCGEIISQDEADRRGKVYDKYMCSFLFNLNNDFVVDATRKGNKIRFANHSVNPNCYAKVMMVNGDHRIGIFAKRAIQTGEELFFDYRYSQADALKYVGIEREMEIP
Summary of the method: (§1)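 Cells were seeded at 0.5–2 million per well and treated for 24 h, or for the stated times at 300 nM in the time course. Lysis was in RIPA with protease inhibitors; ~10 μg protein was run on SDS-PAGE and blotted to PVDF. Detection used fluorescent immunoblotting for EZH2, EED and SUZ12, with β-actin as loading control. Blots are representative of two biological experiments.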

[2] = biological target: T1, von Hippel-Lindau disease tumor suppressor/Histone-lysine N-methyltransferase EZH2; assay: PROTAC activity at VHL/EZH2 degradation in hMLLr AML cell line EOL1 cells assessed as protein degradation at 0.1 uM measured after 24 hrs by Western blot analysis; assay type: cell-based; summary of the method: as §1
[3] = biological target: T1, von Hippel-Lindau disease tumor suppressor/Histone-lysine N-methyltransferase EZH2; assay: PROTAC activity at VHL/EZH2 degradation in hMLLr AML cell line EOL1 cells assessed as protein degradation at 0.1 to 1 uM measured after 24 hrs by Western blot analysis; assay type: cell-based; conditions: dose 0.1-1 µM; summary of the method: as §1
[4] = tested on: RS4-11; assay: Anti-proliferative activity against human RS4-11 cells assessed as cell viability measured after 5 days incubation by CCK-8 assay; assay type: functional, cell-based; conditions: RS4-11, 120 h
Summary of the method: (§2)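 Cells plated at 3,000–10,000 per well and exposed to serial dilutions for 5 days at 37 °C. CCK-8 (1x) was added for 2–4 h, with absorbance read at 450 nm against a 690 nm reference. IC50 was taken from curve fits. Leukemia lines were grown in RPMI-1640, K562 in IMDM and MDA-MB-468 in DMEM, all with 10 % FBS. Values are means ± SD of two biological experiments (three for BT549 and MDA-MB-468).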

[5] = tested on: EOL1; assay: Anti-proliferative activity against human EOL1 cells assessed as cell viability measured after 5 days incubation by CCK-8 assay; assay type: functional, cell-based; conditions: EOL1, 120 h; summary of the method: as §2
[6] = tested on: MV4-11; assay: Anti-proliferative activity against human MV4-11 cells assessed as cell viability measured after 5 days incubation by CCK-8 assay; assay type: functional, cell-based; conditions: MV4-11, 120 h; summary of the method: as §2
[7] = tested on: BT-549; assay: Anti-proliferative activity against human BT-549 cells assessed as cell growth inhibition measured after 5 days incubation by CCK-8 assay; assay type: functional, cell-based; conditions: BT-549, 120 h; summary of the method: as §2
[8] = tested on: MDA-MB-468; assay: Anti-proliferative activity against human MDA-MB-468 cells assessed as cell growth inhibition measured after 5 days incubation by CCK-8 assay; assay type: functional, cell-based; conditions: MDA-MB-468, 120 h; summary of the method: as §2

Row | SMILES | Activity [3] | pIC50 [4] | pIC50 [5] | pIC50 [6] | further results
1 | CCN(c1cc(-c2ccc(CN3CCN(CCC(=O)NCCCCCCCCCC(=O)N[C@H](C(=O)N4C[C@H](O)C[C@H]4C(=O)NCc4ccc(-c5scnc5C)cc4)C(C)(C)C)CC3)cc2)cc(C(=O)NCc2c(C)cc(C)[nH]c2=O)c1C)C1CCOCC1 | – | – | – | – | Activity [1]: Active; Activity [2]: 100%
2 | CCN(c1cc(-c2ccc(CN3CCN(CCC(=O)NCCCCCCCC(=O)N[C@H](C(=O)N4C[C@H](O)C[C@H]4C(=O)NCc4ccc(-c5scnc5C)cc4)C(C)(C)C)CC3)cc2)cc(C(=O)NCc2c(C)cc(C)[nH]c2=O)c1C)C1CCOCC1 | Active | – | – | – | –
3 | CCN(c1cc(-c2ccc(CN3CCN(CCC(=O)NCCCCCC(=O)N[C@H](C(=O)N4C[C@H](O)C[C@H]4C(=O)NCc4ccc(-c5scnc5C)cc4)C(C)(C)C)CC3)cc2)cc(C(=O)NCc2c(C)cc(C)[nH]c2=O)c1C)C1CCOCC1 | inactive | – | – | – | –
4 | CCN(c1cc(-c2ccc(CN3CCN(CCC(=O)NCCCCCCCCC(=O)N[C@H](C(=O)N4C[C@H](O)C[C@H]4C(=O)NCc4ccc(-c5scnc5C)cc4)C(C)(C)C)CC3)cc2)cc(C(=O)NCc2c(C)cc(C)[nH]c2=O)c1C)C1CCOCC1 | Active | – | – | – | –
5 | CCN(c1cc(-c2ccc(CN3CCN(CCCCCCCOc4cccc5c4C(=O)N(C4CCC(=O)NC4=O)C5=O)CC3)cc2)cc(C(=O)NCc2c(C)cc(C)[nH]c2=O)c1C)C1CCOCC1 (stereo unspecified) | – | 5.30 | 5.43 | 5.26 | –
6 | CCN(c1cc(-c2ccc(CN3CCN(C(=O)CCCCCCCC(=O)N[C@H](C(=O)N4C[C@H](O)C[C@H]4C(=O)NCc4ccc(-c5scnc5C)cc4)C(C)(C)C)CC3)cc2)cc(C(=O)NCc2c(C)cc(C)[nH]c2=O)c1C)C1CCOCC1 | – | 5.85 | 6.38 | 6.00 | –
7 | CCN(c1cc(-c2ccc(CN3CCN(CCC(=O)NCCCCCCC(=O)N[C@H](C(=O)N4C[C@H](O)C[C@H]4C(=O)NCc4ccc(-c5scnc5C)cc4)C(C)(C)C)CC3)cc2)cc(C(=O)NCc2c(C)cc(C)[nH]c2=O)c1C)C1CCOCC1 | inactive | – | – | – | –
8 | Cc1cc(C)c(CNC(=O)c2cc(-c3ccc(N4CCN(CCCCCCCCCc5cn(CCOCCOCCOCCOCCOCCOCCNc6cccc7c6C(=O)N(C6CCC(=O)NC6=O)C7=O)nn5)CC4)nc3)cc3c2cnn3C(C)C)c(=O)[nH]1 (stereo unspecified) | – | 6.19 | 6.00 | 6.34 | –
9 | CCN(c1cc(-c2ccc(CN3CCN(CCC(=O)NCCCCC(=O)N[C@H](C(=O)N4C[C@H](O)C[C@H]4C(=O)NCc4ccc(-c5scnc5C)cc4)C(C)(C)C)CC3)cc2)cc(C(=O)NCc2c(C)cc(C)[nH]c2=O)c1C)C1CCOCC1 | inactive | – | – | – | –
10 | CCN(c1cc(-c2ccc(CN3CCOCC3)cc2)cc(C(=O)NCc2c(C)cc(C)[nH]c2=O)c1C)C1CCOCC1 [TAZEMETOSTAT] | – | – | – | – | pIC50 [7]: < 5.00; pIC50 [8]: < 5.60
11 | CCN(c1cc(-c2ccc(OCCCOCC(=O)N[C@H](C(=O)N3C[C@H](O)C[C@H]3C(=O)NCc3ccc(-c4scnc4C)cc3)C(C)(C)C)cc2)cc(C(=O)NCc2c(C)cc(C)[nH]c2=O)c1C)C1CCOCC1 | – | 5.39 | 5.27 | < 5.00 | –
